Data from ChEMBL document CHEMBL1121525, “Folate analogues altered in the C9--N10 bridge region. 14. 11-Oxahomofolic acid, a potential antitumor agent” (J Med Chem, 1980).
≈ marks a conversion by molar mass, not a printed value.

Experiments:
Format in all cases: functional, organism-based
Enterococcus faecium [1] = experiment: Compound was measured for the 50% growth inhibition of Streptococcus faecium MTX resistant microorganism.; conditions: for IC50: Enterococcus faecium, read-out: I50
Method in brief: (§1)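 Growth-inhibition test. The reduced test forms were quantified by UV absorbance at pH 7.4 using a molar absorptivity at 270 or 301 nm. Other forms were quantified by weight. The 7,8-dihydro form was made by excess sodium dithionite reduction of the aqueous potassium salt at room temperature.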

Enterococcus faecium [2] = experiment: Compound was measured for the 50% growth inhibition of Streptococcus faecium ATCC 8043 microorganism.; conditions: for IC50: Enterococcus faecium, ATCC 8043, read-out: I50; method in brief: as §1
Lacticaseibacillus casei [3] = experiment: Compound was measured for the 50% growth inhibition of Lactobacillus casei ATCC 7469 microorganism.; conditions: for IC50: Lacticaseibacillus casei, ATCC 7469, read-out: I50
Method in brief: (§2)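 Drug solution concentrations were set either by weight or by UV absorbance at pH 7.4, using extinction coefficients of 9600 at 270 nm or 10 250 at 301 nm. The 7,8-dihydro form was made by treating the potassium salt with excess sodium dithionite at room temperature. The tetrahydro forms came from catalytic or enzymatic reduction.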

Lacticaseibacillus casei [4] = experiment: Compound was measured for the 50% growth inhibition of Lactobacillus casei MTX resistant microorganism.; conditions: for IC50: Lacticaseibacillus casei, read-out: I50; method in brief: as §2

Compound `Nc1nc(O)c2nc(CCOc3ccc(C(=O)NC(CCC(=O)O)C(=O)O)cc3)cnc2n1` (stereo not drawn) has an IC50 (Enterococcus faecium [1]) of 260 ng/mL (≈ 0.57 µM), an IC50 (Enterococcus faecium [2]) of 14 ng/mL (≈ 0.0307 µM) and an IC50 (Lacticaseibacillus casei [3]) of 320 ng/mL (≈ 0.701 µM). The IC50 (Lacticaseibacillus casei [4]) was 1000 ng/mL (≈ 2.19 µM).

Work on `Nc1nc(O)c2c(n1)NCC(CCOc1ccc(C(=O)NC(CCC(=O)O)C(=O)O)cc1)=N2` (stereo not drawn) yielded an IC50 (Lacticaseibacillus casei [3]) of 240 ng/mL (≈ 0.524 µM) and an IC50 (Lacticaseibacillus casei [4]) of 700 ng/mL (≈ 1.53 µM).

In the case of `Nc1nc(O)c2c(n1)NCC(CCOc1ccc(C(=O)NC(CCC(=O)O)C(=O)O)cc1)N2` (racemic), the I50 (Enterococcus faecium [1]) is reported as 50 ng/mL, the I50 (Enterococcus faecium [2]) is reported as 0.7 ng/mL and the I50 (Lacticaseibacillus casei [3]) is reported as 10 ng/mL. For the same compound, the I50 (Lacticaseibacillus casei [4]) was 19 ng/mL.

`Nc1nc(O)c2c(n1)NCC(CCOc1ccc(C(=O)NC(CCC(=O)O)C(=O)O)cc1)N2` (stereo in doubt) gave an I50 (Enterococcus faecium [1]) greater than 200 ng/mL, an I50 (Enterococcus faecium [2]) of 9 ng/mL and an I50 (Lacticaseibacillus casei [3]) of 56 ng/mL. It also gave an I50 (Lacticaseibacillus casei [4]) of 64 ng/mL.

In the case of `CN(Cc1cnc2nc(N)nc(N)c2n1)c1ccc(C(=O)N[C@@H](CCC(=O)O)C(=O)O)cc1` [METHOTREXATE], the IC50 (Enterococcus faecium [1]) is reported as 3500 ng/mL (≈ 7.7 µM), the IC50 (Enterococcus faecium [2]) is reported as 0.05 ng/mL (≈ 0.00011 µM) and the IC50 (Lacticaseibacillus casei [3]) is reported as 0.07 ng/mL (≈ 0.000154 µM). For the same compound, the I50 (Lacticaseibacillus casei [4]) was greater than 500000 ng/mL.
